Reference: PMC12248229 (PeerJ, 2025)
Like-named read-outs stand apart in the source and are kept apart here. Values belong to the compound of their own block, whether it stands above or below them.

Key:
[1] = assay type: in vivo, Sprague-Dawley (SD) rats; conditions: for AUC(0-t): AUC0–t; for AUC(0-t) / Cmax / MRT last / MRT inf / Tmax / half-life / CLz / Vz: n = 6; for MRT last: MRT0–t; for MRT inf: MRT0–∞; for half-life: t1/2, rats
[2] = ref Lathia et al., 2006; cited from earlier work
[3] = test system: patients with advanced HCC; conditions: ref Llovet et al., 2008, cited from earlier work
[4] = test system: Ugt2b7; experiment: qRT-PCR mRNA expression in rat liver and intestine after 7 days of dosing; assay type: in vivo; conditions: after administration for seven consecutive days
In short: (§1)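 Rats (n = 6/group) gavaged daily for 7 days with test compound: 2.5 or 1 mg/kg in 0.5% CMC-Na, or 100 mg/kg in 0.5% CMC-Na with 5% DMSO. Liver and intestine harvested under chloral hydrate and stored at −80 °C. TRNzol RNA extraction; 1 μg RNA reverse-transcribed. qPCR: 95 °C 15 min, then 40 cycles of 95 °C 10 s/60 °C 32 s. […] reference; 2^−ΔΔCT.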

[5] = test system: P-gp; experiment: as above; assay type: in vivo; conditions: after multiple doses
In short: as §1

[6] = Stability of analytes in rat plasma; assay type: physicochemical; conditions: n = 6
[7] = in vivo; assay type: in vivo, Sprague-Dawley (SD) rats; conditions: for AUC(0-t): AUC0–t; for AUC(0-inf): AUC0–∞; for MRT last: MRT0–t; for MRT inf: MRT0–∞; for half-life: t1/2, rats
[8] = test system: Ugt1a7; experiment: qRT-PCR mRNA expression in rat liver and intestine after 7 days of dosing; assay type: in vivo; conditions: either the liver or the intestine of rats, after multiple doses
In short: as §1

[9] = test system: Oatp1b2; experiment: qRT-PCR mRNA expression in rat liver after 7 days of dosing; assay type: in vivo; conditions: after multiple doses
In short: as §1

[10] = ref Chen et al., 2021, Zhang et al.; cited from earlier work
[11] = Sprague-Dawley, rat, plasma, po, 100 mg/kg, rats, sorafenib 100 mg/kg after empagliflozin […] for 7 consecutive days
[12] = Sprague-Dawley, rat, plasma, po, 100 mg/kg, rats, sorafenib 100 mg/kg after henagliflozin 1 mg/kg for 7 consecutive days
[13] = Sprague-Dawley, rat, plasma, po, 100 mg/kg, rats, sorafenib 100 mg/kg by gavage, alone
[14] = rats, after empagliflozin, versus sorafenib alone group
[15] = rats, coadministered with henagliflozin, versus sorafenib alone
[16] = rats, sorafenib 100 mg/kg after empagliflozin […] for 7 consecutive days
[17] = rats, sorafenib 100 mg/kg after henagliflozin 1 mg/kg for 7 consecutive days
[18] = rats, sorafenib 100 mg/kg by gavage, alone
[19] = Autosampler (15 °C) for 6 h, nominal 10 ng/mL
[20] = Autosampler (15 °C) for 6 h, nominal 800 ng/mL
[21] = Autosampler (15 °C) for 6 h, nominal 1,500 ng/mL
[22] = Room temperature for 4 h, nominal 10 ng/mL
[23] = Room temperature for 4 h, nominal 800 ng/mL
[24] = Room temperature for 4 h, nominal 1,500 ng/mL
[25] = Three freeze–thaw cycles (−80 °C to 25 °C), nominal 10 ng/mL
[26] = Three freeze–thaw cycles (−80 °C to 25 °C), nominal 800 ng/mL
[27] = Three freeze–thaw cycles (−80 °C to 25 °C), nominal 1,500 ng/mL
[28] = −80 °C for 30 days, nominal 10 ng/mL
[29] = −80 °C for 30 days, nominal 800 ng/mL
[30] = −80 °C for 30 days, nominal 1,500 ng/mL
[31] = Sprague-Dawley, rat, in vivo, po, 1 mg/kg, rats, henagliflozin 1 mg/kg after sorafenib 100 mg/kg for 7 consecutive days, n = 6
[32] = Sprague-Dawley, rat, in vivo, po, 1 mg/kg, rats, henagliflozin 1 mg/kg oral, alone, n = 6
[33] = rats, henagliflozin 1 mg/kg after sorafenib 100 mg/kg for 7 consecutive days, n = 6
[34] = rats, henagliflozin and sorafenib, versus control group

Structure (SMILES): CNC(=O)c1cc(Oc2ccc(NC(=O)Nc3ccc(Cl)c(C(F)(F)F)c3)cc2)ccn1 [Sorafenib]
AUC(0-inf) ([1]; Sprague-Dawley, rat, plasma, po, 100 mg/kg): 20600 ng·h/mL
AUC(0-t) [1, 11]: 37000 ng·h/mL
AUC(0-t) [1, 12]: 33500 ng·h/mL
AUC(0-t) [1, 13]: 20000 ng·h/mL
Cmax [1, 11]: 1860 ng/mL
Cmax [1, 12]: 1230 ng/mL
Cmax [1, 13]: 967 ± 176 ng/mL
MRT last [1, 11]: 28.7 ± 11.5 h
MRT last [1, 12]: 51 ± 11.1 h
MRT last [1, 13]: 37.2 ± 11.4 h
MRT inf [1, 12]: 66 ± 24.8 h
MRT inf [1, 13]: 40.5 ± 13.4 h
Tmax [1, 12]: 5.67 ± 2.58 h
Tmax [1, 13]: 4.33 ± 2.07 h
half-life ([1]; Sprague-Dawley, rat, plasma, po, 100 mg/kg, sorafenib 100 mg/kg after empagliflozin […] for 7 consecutive days): 47.6 ± 32.2 h
half-life ([1]; Sprague-Dawley, rat, plasma, po, 100 mg/kg, sorafenib 100 mg/kg after henagliflozin 1 mg/kg for 7 consecutive days): 28.6 ± 21.7 h
half-life ([1]; Sprague-Dawley, rat, plasma, po, 100 mg/kg, sorafenib 100 mg/kg by gavage, alone): 18.7 ± 4.85 h
decrease of CLz/F of sorafenib ([1]; rats, after empagliflozin, versus control group): 45%
increase of AUC0–t of sorafenib [1, 14]: 84%
increase of AUC0–∞ of sorafenib [1, 14]: 93%
increase of Cmax of sorafenib [1, 14]: 92%
increase of AUC0–t of sorafenib [1, 15]: 67%
increase of AUC0–∞ of sorafenib [1, 15]: 80%
CLz [1, 16]: 53.3 ± 33.5 mL/min/kg
Vz [1, 16]: 201.55 ± 161.11 L/kg
CLz [1, 17]: 46.8 ± 10.8 mL/min/kg
Vz [1, 17]: 110.19 ± 73.12 L/kg
CLz [1, 18]: 97 ± 43.2 mL/min/kg
Vz [1, 18]: 93.83 ± 63.20 L/kg
administered dose eliminated as oxidative metabolites [2]: less than 5%
administered dose removed from the body through glucuronidation [2]: 15%
HR (overall survival versus control group) ([3]; 95% confidence interval [0.55–0.87], P < 0.001): 0.69
median overall survival ([3]; patients in the sorafenib group, phase 3 versus placebo): 10.7 months
downregulation of mRNA expression of Ugt2b7 ([4]; rat intestine): 68.3%
effect on the expression of Ugt2b7 ([4]; rat liver): did not significantly affect

Stability: Accuracy (RE%) [6, 19]: −4.33%
Stability: Mean ± SD measured concentration [6, 19]: 9.57 ± 0.87 ng/mL
Stability: Accuracy (RE%) [6, 20]: −1.90%
Stability: Mean ± SD measured concentration [6, 20]: 784.83 ± 31.98 ng/mL
Stability: Accuracy (RE%) [6, 21]: −4.22%
Stability: Mean ± SD measured concentration [6, 21]: 1,436.67 ± 29.44 ng/ml
Stability: Accuracy (RE%) [6, 22]: −0.28%
Stability: Mean ± SD measured concentration [6, 22]: 9.97 ± 0.73 ng/mL
Stability: Accuracy (RE%) [6, 23]: −4.63%
Stability: Mean ± SD measured concentration [6, 23]: 763.00 ± 31.79 ng/mL
Stability: Accuracy (RE%) [6, 24]: −2.00%
Stability: Mean ± SD measured concentration [6, 24]: 1,470.00 ± 59.67 ng/ml
Stability: Accuracy (RE%) [6, 25]: −1.70%
Stability: Mean ± SD measured concentration [6, 25]: 9.83 ± 0.95 ng/mL
Stability: Accuracy (RE%) [6, 26]: −3.65%
Stability: Mean ± SD measured concentration [6, 26]: 770.83 ± 18.66 ng/mL
Stability: Accuracy (RE%) [6, 27]: 0.56%
Stability: Mean ± SD measured concentration [6, 27]: 1,508.33 ± 72.78 ng/ml
Stability: Accuracy (RE%) [6, 28]: −1.12%
Stability: Mean ± SD measured concentration [6, 28]: 9.89 ± 0.95 ng/mL
Stability: Accuracy (RE%) [6, 29]: −1.35%
Stability: Mean ± SD measured concentration [6, 29]: 789.17 ± 38.83 ng/mL
Stability: Accuracy (RE%) [6, 30]: −2.11%
Stability: Mean ± SD measured concentration [6, 30]: 1,468.33± 53.45 ng/ml
AUC(0-t) [7, 31]: 3450 ng·h/mL
AUC(0-t) [7, 32]: 1920 ng·h/mL
AUC(0-inf) [7, 31]: 3460 ng·h/mL
AUC(0-inf) [7, 32]: 1950 ng·h/mL
Cmax ([7]; Sprague-Dawley, rat, in vivo, po, 1 mg/kg, Cmax, rats, henagliflozin 1 mg/kg oral, alone, n = 6): 197 ± 36.9 ng/mL
MRT last [7, 31]: 9.36 ± 3.63 h
MRT last [7, 32]: 7.84 ± 1.68 h
MRT inf [7, 31]: 9.49 ± 3.57 h
MRT inf [7, 32]: 8.49 ± 2.86 h
Tmax [7, 31]: 1.33 ± 1.36 h
Tmax [7, 32]: 3.25 ± 1.67 h
half-life ([7]; Sprague-Dawley, rat, in vivo, po, 1 mg/kg, henagliflozin 1 mg/kg after sorafenib 100 mg/kg for 7 consecutive days, n = 6): 5.1 ± 1.31 h
half-life ([7]; Sprague-Dawley, rat, in vivo, po, 1 mg/kg, henagliflozin 1 mg/kg oral, alone, n = 6): 5.11 ± 3.62 h
CLz [7, 33]: 5 ± 0.83 mL/min/kg
Vz [7, 33]: 2.25 ± 0.77 L/kg
CLz ([7]; rats, henagliflozin 1 mg/kg oral, alone, n = 6): 8.83 ± 1.7 mL/min/kg
differences in Tmax, t1/2, Vz/F, MRT0–t and MRT0–∞ of henagliflozin ([7]; rats, henagliflozin and sorafenib versus control): no significant differences
increase of AUC0–t of henagliflozin [7, 34]: 79.1%
increase of AUC0–∞ of henagliflozin [7, 34]: 77.7%
Structure (SMILES): CCOc1ccc(Cc2cc([C@@]34OC[C@@](CO)(O3)[C@@H](O)[C@H](O)[C@H]4O)ccc2Cl)cc1F [Henagliflozin]
decrease of mRNA expression of P-gp ([5]; rat intestine): 43.2%
decrease of mRNA expression of P-gp ([5]; rat liver): 27.1%
change in the expression of Ugt1a7 [8]: no significant change
decrease of mRNA expression of Oatp1b2 [9]: 38.4%
eliminated by the fecal route [10]: 50%
eliminated by the renal route [10]: 30%
